Screens (PubChem)
Rows were chosen to be rich in hits. Some 2.2% of all compounds tested hit in one or more screens of this group.
Env fusion inh: blocks HIV Env-driven cell-cell fusion; HeLa-JRFL Env/CEM21 cell fusion, luciferase; 360,000 tested, 1.1% active; inhibition, % at 12.3 µM; AID 651610;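 active = mean replicate inhibition score of at least 50 and every replicate individually at or above 50; inconclusive = only one of the two criteria met; inactive = mean below 50 and not all replicates reaching 50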;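 also: 0% = plate neutral controls and 100% = maraviroc near 300 nM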
FXN GAA850 act: activators of GAA850 frataxin (FXN) promoter | 360,000 tested, 0.56% active | AID 540364 | HEK293 lucGAA850 FXN promoter luciferase reporter, 24 h; percent of 10 µM SAHA response | activation, % at 6 µM;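 active = activation above the average of all compounds screened plus 3 SD, cutoff fixed separately per campaign, cut at about 7.5% in these data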;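 also: 0% = DMSO wells and 100% = 10 µM SAHA wells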
NR2E3 ag-1: NR2E3 (human) agonism. Q9Y5X4. GST-NR2E3/biotin-RetCOR TR-FRET, 1536-well. inhibition of corepressor binding, % at 4.78 µM. 320,000 tested, 0.12% active. AID 2300;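 active = percent inhibition above the cutoff of mean plus 3 SD of all tested compounds, set per screening campaign, cut at about 20% in these data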;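 also: 0% = DMSO wells and 100% = biotin wells as full block of FRET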
Target sequence (Q9Y5X4 whole entry, looked up): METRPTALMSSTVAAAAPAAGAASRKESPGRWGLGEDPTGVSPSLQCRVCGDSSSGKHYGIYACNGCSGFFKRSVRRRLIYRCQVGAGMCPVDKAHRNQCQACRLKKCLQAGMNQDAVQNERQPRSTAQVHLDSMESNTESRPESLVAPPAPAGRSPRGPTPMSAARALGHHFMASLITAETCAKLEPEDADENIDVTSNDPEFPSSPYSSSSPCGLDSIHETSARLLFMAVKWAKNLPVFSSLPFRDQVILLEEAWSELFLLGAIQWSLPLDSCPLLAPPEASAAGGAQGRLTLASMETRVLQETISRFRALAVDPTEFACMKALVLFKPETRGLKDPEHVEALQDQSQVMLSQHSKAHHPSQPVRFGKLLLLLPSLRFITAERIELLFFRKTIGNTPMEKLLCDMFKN
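Test system – NR2E3–RetCOR corepressor complex · Quantity – NR2E3 fusion 1.35 nM · Buffer or medium – Tris pH 7.5 · Incubation – Compound–protein incubation for 5 h at 4 °C · Technique – TR-FRET, Eu(K)-anti-GST donor, streptavidin-D2 acceptor, ex 340, em 617/671 nm · Evaluation – percent inhibition of 671/617 nm emission ratio versus biotin and DMSO controls · Plate – 1536-well format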
NR2E3 ag-2: human photoreceptor-specific nuclear receptor agonism | CHO-S Gal4-NCOR/VP16-NR2E3 two-hybrid, luciferase | inhibition of corepressor binding, % at 3.98 µM | 360,000 tested, 0.35% active | AID 602229;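 active = inhibition above the mean of all tested compounds plus 3 SD, cut at about 70% in these data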;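 also: 0% = DMSO with NR2E3 transfected cells and 100% = cells lacking NR2E3 construct; higher means lower luciferase signal from less NR2E3 corepressor binding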
GalR3 antag: blocks the human galanin receptor 3 | inhibition, % at 3 µM | O60755 | 360,000 tested, 0.44% active | HEK293 GalR3-CNG cAMP membrane potential fluorescence; galR3 body fused to GalR1 C-terminus;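 active = inhibition above the screen-wide average plus 3 SD, cut at about 13% in these data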;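 also: forskolin and galanin both at EC90 stimulate the cells; cAMP rise reported by CNG channel membrane potential dye signal; 0% = forskolin plus galanin with DMSO and 100% = forskolin alone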
Target sequence (O60755 1-299 limits assumed): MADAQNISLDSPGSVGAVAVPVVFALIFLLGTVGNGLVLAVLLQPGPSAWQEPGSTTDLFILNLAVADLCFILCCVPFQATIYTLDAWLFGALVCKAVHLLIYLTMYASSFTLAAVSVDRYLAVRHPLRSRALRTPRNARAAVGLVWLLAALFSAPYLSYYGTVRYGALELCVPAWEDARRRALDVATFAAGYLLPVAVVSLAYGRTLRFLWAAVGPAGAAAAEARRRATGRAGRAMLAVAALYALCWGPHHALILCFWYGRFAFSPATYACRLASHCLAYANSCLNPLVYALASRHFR
V-ATPase pH: regulators of yeast V-ATPase proton transport; S. cerevisiae, pHLuorin cytosolic pH fluorescence; 350,000 tested, 0.37% active; response, % at 10 µM; in the data active = response mostly above about 7.3%, no sharp cut-off; inactive = mostly below about 5.4%; also: actives read high
GalR3 antag conf: GalR3 (human) antagonism, confirmation | shares compounds with GalR3 antag | HEK293 GalR3 CNG cAMP biosensor, membrane potential fluorescence; galR3 fused to GalR1 carboxy tail; challenged with forskolin and galanin at EC90 | inhibition, % at 3 µM | 1,600 tested, 59% active | AID 652245;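 active = inhibition above the primary screen's cutoff, the mean inhibition of all screened compounds plus 3 SD, cut at about 13% in these data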;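 also: 0% = forskolin plus galanin and 100% = forskolin alone with DMSO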
HEK-CNG parental: parental cell agonism counter-screen for GalR3 antagonists. HEK293-CNG parental cells, cAMP membrane potential fluorescence; normalised: DMSO wells 0%, forskolin wells 100%. shares compounds with GalR3 antag. 1,600 tested, 10% active. AID 652268. activation, % at 3 µM; in the data active = activation above about 1.3%
Active calls of the source: *; ? = inconclusive; . = no result given; [ ] = remark or other dose.

SMILES | Env fusion inh | FXN GAA850 act | NR2E3 ag-1 | NR2E3 ag-2 | GalR3 antag | V-ATPase pH | GalR3 antag conf | HEK-CNG parental
CN1C(=O)c2cc(NC(=O)Nc3ccccc3)ccc2OC[C@@H]2O[C@H](CC(=O)O)CC[C@@H]21 | 3.5[16.7 µM] | . | . | . | . | . | . | .
Cc1oc2c(cc(NS(=O)(=O)c3ccc4c5c(cccc35)C(=O)N4)c3ccccc32)c1C(=O)OC(C)C | -77.0 | 4.1 | 2.9 | -19.8 | 4.9 | 0.9 | . | .
Oc1c(Br)cc(Br)cc1C=NCc1ccc(F)cc1 | 14.5 | 0.6 | -7.5 | -10.5 | 34.2* | -5.0 | 5.3 | 0.1
O=C(CC12CC3CC(CC(C3)C1)C2)NC(=S)N1CCCCC1 | -3.5 | 3.7 | 4.2 | -0.4 | -3.5 | -0.1 | . | .
Cc1noc(C)c1NC(=O)N(C)C[C@@H]1OCCCC[C@H](C)Oc2ccc(NC(=O)Nc3ccc(F)cc3)cc2C(=O)N([C@@H](C)CO)C[C@@H]1C | 3.4[16.7 µM] | . | . | . | . | . | . | .
Cc1c(C(=O)OCC(C)C)[nH]c2c1C(=O)CC(c1ccco1)C2 (stereo not given) | -74.5 | -3.3 | -2.4 | 40.2 | 17.4* | -0.3 | 2.6 | 2.5*
COc1ccc(C(=O)NC(=S)Nc2ccc(CN3CCCCC3)cc2)cc1Cl | 1.8 | 0.3 | 1.6 | 4.5 | 15.3* | 0.9 | 7.2 | 9.7*
CCSc1nnc(Cn2c(=O)sc3ccccc32)n1C | 11.5 | -1.4 | 0.2 | -15.7 | . | 0.6 | 1.9 | -0.1
Cc1ccc(S(=O)(=O)n2c3ccc(Cl)cc3c3nc(C)sc32)cc1 | 13.4 | 3.9 | . | 4.8 | . | -0.5 | 1.6 | 0.2
CCn1nc(CC(=O)Nc2ccc(-n3cnnn3)c(OC)c2)c2ccccc2c1=O | -15.6 | 1.0 | 2.6 | -15.2 | 17.3* | 0.9 | 17.4* | 0.1
O=C(COc1ccc2ccccc2c1)Nc1ccncc1 | -4.9 | 0.1 | 3.6 | -2.7 | 66.2* | 1.8 | 72.8* | -0.5
COc1ccc(C=O)c2[nH]c3c(Cl)ncnc3c12 | -2.8 | 4.2 | . | 6.5 | 14.4* | 3.0 | 29.4* | 0.5
CC1(C)CC(N2CCCC2)=CC(=[N+]2CCCCC2)C1 | 45.6 | -1.8 | -2.7 | -22.2 | 36.6* | 4.7 | 6.1 | 0.2
CCN(CC(=O)NCCCN1CCOCC1)S(=O)(=O)c1ccc(F)cc1 | 5.3 | -0.2 | 2.2 | -13.7 | 19.1* | -1.2 | 3.0 | 0.0
Cc1nc2ccc(S(=O)(=O)Nc3ccc(-c4nc5cccnc5s4)cc3)cc2s1 | . | 2.7 | 7.5 | -7.7 | . | 3.8 | . | .
COc1ccc(S(=O)(=O)N(C)C[C@@H]2Oc3cc(C#CC4CC4)ccc3S(=O)(=O)N([C@@H](C)CO)C[C@@H]2C)cc1 | 0.7[16.7 µM] | . | . | . | . | . | . | .
CCN1C(=O)N[C@@H](c2ccc(Br)cc2)C(C(=O)OC)=C1C | -20.8 | 0.0 | 0.2 | -1.4 | -7.7 | 1.3 | . | .
COc1ccc(-c2cnc3c(c2)C(=O)N([C@H](C)CO)C[C@H](C)[C@H](CN(C)C(=O)Nc2ccc(F)cc2)O3)cc1 | 8.7[16.7 µM] | . | . | . | . | . | . | .
CCOC(=O)N1CCN(c2ccnc3cc(Cl)ccc23)CC1 | 50.9 | 0.4 | 1.5 | 7.6 | -9.3 | -1.6 | . | .
Cc1ccc(C2C(C(=O)c3cccs3)=C(O)C(=O)N2c2nnc(C)s2)cc1 (stereo not given) | -76.1 | 3.3 | 2.1 | -17.5 | 12.8* | 6.8 | 18.1* | 0.0
CCC(C)[C@H](NS(=O)(=O)c1ccc(C)cc1)C(=O)N1CCC(C(=O)N[C@H](C(=O)O)c2ccccc2)CC1 (stereo not given in full) | . | 0.2 | 0.0 | 0.5 | 30.0* | -0.4 | 11.6 | 0.1
CCOc1cc(CNc2ccc3c(c2)OCCO3)cc(Br)c1OC | . | -14.3 | 2.6 | 45.6 | . | 4.9 | -0.4 | 1.1
C[C@@H]1CN([C@@H](C)CO)C(=O)c2cc(NS(=O)(=O)c3ccccc3)ccc2O[C@@H](C)CCCCO[C@@H]1CN(C)S(=O)(=O)c1ccccc1 | -26.8[16.7 µM] | . | . | . | . | . | . | .
COC(=O)c1ccccc1-c1ccc(/C=N/NC(=O)c2cc3ccccc3o2)o1 | . | -2.0 | -1.3 | 1.1 | -11.8 | 0.3 | . | .
CCc1nc2ccccc2c(C(=O)OCC(=O)Nc2cccc(S(=O)(=O)NC3=NCCCCC3)c2)c1C | 39.8 | -1.8 | 1.5 | -20.4 | 13.9* | 0.7 | -0.3 | -0.8
SMILES | Env fusion inh | FXN GAA850 act | NR2E3 ag-1 | NR2E3 ag-2 | GalR3 antag | V-ATPase pH | GalR3 antag conf | HEK-CNG parental
COc1cccc(-c2ccc(-c3noc(-c4cccs4)n3)c(OC)n2)c1 | . | -0.5 | 3.2 | -33.4 | 14.9* | 5.9 | 13.3* | 0.6
CCC(=O)N1C[C@@H](C)[C@@H](OC)CN(C)C(=O)c2ccc(NC(=O)NC(C)C)cc2OC[C@H]1C | -3.9[16.7 µM] | . | . | . | . | . | . | .
CCN(CC)S(=O)(=O)c1ccc(NC(=O)c2ccc(OCC3CCCO3)cc2)cc1 (stereo not given) | . | -2.7 | 2.8 | 25.8 | 34.5* | -2.7 | 104.2* | -0.3
Cc1noc(C)c1NC(=O)Nc1cccc2c1O[C@@H](CN(C)Cc1ccccc1)[C@@H](C)CN([C@H](C)CO)C2=O | -3.9[16.7 µM] | . | . | . | . | . | . | .
C[C@@H]1CCCCO[C@@H](CN(C)S(=O)(=O)c2cn(C)cn2)[C@H](C)CN([C@@H](C)CO)C(=O)c2cc(NS(=O)(=O)c3cccs3)ccc2O1 | 0.1[16.7 µM] | . | . | . | . | . | . | .
Cc1ccc(O)c(N=Cc2cc(Cc3ccccc3)cc([N+](=O)[O-])c2O)c1 | 18.9 | 3.5 | . | -14.2 | 13.4* | -1.0 | 10.0 | -0.5
CCNC(=S)N(CCc1c(C)[nH]c2ccc(Cl)cc12)Cc1ccco1 | 10.4 | 0.9 | 0.1 | 11.7 | -8.1 | -1.2 | . | .
COC(OC)c1ccnc(-c2ccc(OC(=O)c3cccs3)cc2)n1 | 1.1 | -0.2 | -3.0 | -25.4 | 16.9* | 0.8 | 5.4 | -0.3
NC(=O)CC1C(=O)N(c2ccccc2)C(=S)N1NC(=O)c1ccc(Br)cc1 (stereo not given) | -15.0 | 3.7 | -2.0 | -119.3 | -10.1 | 0.6 | . | .
COc1ccc(C(=O)c2coc(-c3ccccc3C(=O)O)c2C(=O)O)cc1 | -7.3 | 0.4 | 1.0 | -6.4 | 13.6* | 0.9 | -2.8 | 0.5
CCCN1C[C@H](C)[C@H](OC)CN(C)C(=O)c2ccc(NC(=O)c3ccc(F)cc3)cc2OC[C@@H]1C | 5.6[16.7 µM] | . | . | . | . | . | . | .
CC(C)NC(=O)Nc1ccc2c(c1)C(=O)N([C@@H](C)CO)C[C@@H](C)[C@@H](CN(C)S(C)(=O)=O)OCCCC[C@@H](C)O2 | 17.9[16.7 µM] | . | . | . | . | . | . | .
COc1ccc2oc(C)c(C(=O)Cn3ccnc3)c2c1 | . | -1.2 | 2.8 | -26.8 | 15.0* | 2.3 | 1.2 | 0.2
